Test results: ChEMBL document CHEMBL1156880, “Isosorbide-based cholinesterase inhibitors; replacement of 5-ester groups leading to increased stability” (Bioorg Med Chem, 2010)
Calls of active or inactive are those of the source. The rule behind the calls is not given here.

Tests used:
Cholinesterase [1] = molecular target: T1, Cholinesterase (Homo sapiens, UniProt P06276); test: Inhibition of human plasma BuChE at 100 uM preincubated for 30 mins before substrate addition by Ellman's assay; format: cell-free
How it was run: (§1)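 Ellman assay, phosphate buffer pH 8.0. Human plasma from heparinised venous blood, centrifuged and diluted 1 mL to 20 mL in buffer, with DTNB. Inhibitor, in acetonitrile/water 1:1 as vehicle, preincubated 30 min before butyrylthiocholine is added (final 0.5 mM); 412 nm read over 5 min. Screened at 100 μM; IC50 determined only where inhibition exceeded 90%. Controls without enzyme; n = 6.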

[2] = molecular target: Acetylcholinesterase (Electrophorus electricus) (UniProt O42275); test: Inhibition of electric eel AChE at 100 uM preincubated for 30 mins before substrate addition by Ellman's assay
How it was run: (§2)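 Ellman assay, phosphate buffer pH 8.0. Inhibitor, in acetonitrile/water 1:1 as vehicle, preincubated with enzyme 30 min before acetylthiocholine is added (final 0.5 mM); 412 nm read over 5 min. Screened at 100 μM; IC50 found by serial lower concentrations only where inhibition exceeded 90%. Controls without enzyme account for spontaneous hydrolysis; n = 6.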

Cholinesterase [3] = molecular target: T1, Cholinesterase; test: Inhibition of human plasma BuChE preincubated for 30 mins before substrate addition by Ellman's assay; how it was run: as §1
[4] = Selectivity for human plasma BuChE over electric eel AChE; format: cell-free
How it was run: (§3)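 Ratio of the 30 min BuChE and AChE IC50 values from the Ellman assays, using 100 μM in place of any IC50 that was not determined.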

Acetylcholinesterase = Acetylcholinesterase (Electrophorus electricus, UniProt O42275); test: Inhibition of electric eel AChE preincubated for 30 mins before substrate addition by Ellman's assay; how it was run: as §2
[5] = Selectivity for electric eel AChE over human plasma BuChE; format: cell-free; how it was run: as §3
Mus musculus = test: Inhibition of BuChE in CD1 mouse plasma at 1 mg/kg, ip administered as single dose measured after 72 hrs; format: functional, organism-based; parameters: dose 1 mg/kg
How it was run: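 Male CD-1 mice (35–40 g) given one ip injection, 0.1 mL per 10 g body weight, into the left lower abdominal quadrant; n = 9 split into three subgroups of 3 for serial sampling. Submandibular blood (about 50 μL) collected into lithium heparin and kept on ice; terminal sampling by cardiac puncture under ketamine/xylazine. Plasma spun 10 min at 4 °C, then BuChE activity read ex vivo by Ellman assay.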

Acetylcholinesterase (Electrophorus electricus), sequence (O42275 24-633 limits assumed): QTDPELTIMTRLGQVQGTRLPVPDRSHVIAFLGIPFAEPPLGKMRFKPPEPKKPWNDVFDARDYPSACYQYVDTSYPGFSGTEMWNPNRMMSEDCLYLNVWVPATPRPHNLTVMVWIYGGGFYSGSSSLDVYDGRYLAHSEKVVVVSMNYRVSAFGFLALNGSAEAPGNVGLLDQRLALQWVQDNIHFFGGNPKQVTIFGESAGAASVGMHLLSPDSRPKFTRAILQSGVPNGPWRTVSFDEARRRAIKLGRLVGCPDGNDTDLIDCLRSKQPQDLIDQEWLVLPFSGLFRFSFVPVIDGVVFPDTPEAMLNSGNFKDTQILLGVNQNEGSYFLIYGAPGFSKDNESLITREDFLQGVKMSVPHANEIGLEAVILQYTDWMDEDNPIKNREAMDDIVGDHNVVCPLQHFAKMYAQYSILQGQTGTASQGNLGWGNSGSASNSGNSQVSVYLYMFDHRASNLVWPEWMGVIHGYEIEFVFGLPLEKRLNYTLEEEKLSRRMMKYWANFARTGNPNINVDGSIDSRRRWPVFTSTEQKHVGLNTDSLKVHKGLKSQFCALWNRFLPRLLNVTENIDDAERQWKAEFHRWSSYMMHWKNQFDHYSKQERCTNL
T1 sequence (P06276 whole entry): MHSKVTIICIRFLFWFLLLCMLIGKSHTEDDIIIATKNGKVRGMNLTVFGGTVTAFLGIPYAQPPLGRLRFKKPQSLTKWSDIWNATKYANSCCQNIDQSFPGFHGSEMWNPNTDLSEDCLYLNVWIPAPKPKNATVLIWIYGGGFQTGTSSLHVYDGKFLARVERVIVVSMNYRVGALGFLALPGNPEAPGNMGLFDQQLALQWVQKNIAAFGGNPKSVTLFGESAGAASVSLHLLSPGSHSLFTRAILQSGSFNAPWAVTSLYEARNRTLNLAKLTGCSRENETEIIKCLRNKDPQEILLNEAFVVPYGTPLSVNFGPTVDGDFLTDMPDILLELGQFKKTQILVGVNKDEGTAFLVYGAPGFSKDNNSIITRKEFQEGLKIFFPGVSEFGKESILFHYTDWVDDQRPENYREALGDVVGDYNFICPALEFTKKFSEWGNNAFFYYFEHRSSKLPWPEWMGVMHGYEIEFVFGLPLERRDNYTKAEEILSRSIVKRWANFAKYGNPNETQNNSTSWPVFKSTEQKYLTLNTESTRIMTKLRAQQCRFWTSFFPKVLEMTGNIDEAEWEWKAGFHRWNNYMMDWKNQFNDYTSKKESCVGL
Acetylcholinesterase, sequence (O42275 whole entry): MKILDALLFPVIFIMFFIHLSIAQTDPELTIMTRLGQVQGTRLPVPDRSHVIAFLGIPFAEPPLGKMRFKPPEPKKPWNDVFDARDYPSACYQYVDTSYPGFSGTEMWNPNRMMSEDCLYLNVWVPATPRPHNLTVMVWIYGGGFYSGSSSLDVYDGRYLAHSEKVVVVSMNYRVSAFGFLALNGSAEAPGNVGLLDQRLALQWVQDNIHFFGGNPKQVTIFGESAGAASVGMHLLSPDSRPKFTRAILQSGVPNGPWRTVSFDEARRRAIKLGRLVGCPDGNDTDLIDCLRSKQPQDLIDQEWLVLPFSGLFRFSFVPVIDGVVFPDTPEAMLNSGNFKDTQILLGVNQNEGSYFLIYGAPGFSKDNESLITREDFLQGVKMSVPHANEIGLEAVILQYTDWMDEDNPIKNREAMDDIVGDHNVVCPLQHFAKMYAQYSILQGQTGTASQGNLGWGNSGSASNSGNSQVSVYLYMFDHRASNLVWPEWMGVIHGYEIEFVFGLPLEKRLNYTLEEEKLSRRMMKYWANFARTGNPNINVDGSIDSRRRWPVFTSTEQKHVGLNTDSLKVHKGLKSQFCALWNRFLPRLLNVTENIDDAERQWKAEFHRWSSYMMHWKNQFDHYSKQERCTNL

Row | Compound | inhibition (Cholinesterase [1]) [%] | inhibition [2] [%] | IC50 (Cholinesterase [3]) [µM] | Selectivity ratio [4] | IC50 (Acetylcholinesterase) [µM] | Selectivity ratio [5] | inhibition (Mus musculus)
1 | [N-]=[N+]=N[C@@H]1CO[C@H]2[C@@H]1OC[C@@H]2OC(=O)NCc1ccccc1 | 50.4 | 5 | – | – | – | – | –
2 | O=C(Nc1ccc(Cl)cc1)O[C@H]1CO[C@H]2[C@@H]1OC[C@H]2OC(=O)Nc1ccc(Cl)cc1 | 7.96 | – | – | – | – | – | –
3 | O=C(NCc1ccccc1)O[C@H]1CO[C@H]2[C@@H]1OC[C@H]2OC(=O)NCc1ccccc1 | – | 77 | 0.4 | 250 | – | – | –
4 | CCCCNC(=O)O[C@H]1CO[C@H]2[C@@H]1OC[C@H]2OC(=O)NCCCC | – | 13 | 1.22 | 81 | – | – | –
5 | O=C(Nc1ccc([N+](=O)[O-])cc1)O[C@H]1CO[C@H]2[C@@H]1OC[C@H]2OC(=O)Nc1ccc([N+](=O)[O-])cc1 | 17.4 | – | – | – | 5.4 | 18.5 | –
6 | CCCNC(=O)O[C@H]1CO[C@H]2[C@@H]1OC[C@H]2OC(=O)NCCC | – | 28 | 10.4 | 9.6 | – | – | –
7 | O=C(NCc1ccccc1)O[C@H]1CO[C@H]2[C@@H]1OC[C@H]2NC(=O)c1ccccc1 | 88 | 46 | – | – | – | – | –
8 | O=C(NCc1ccccc1)O[C@H]1CO[C@@H]2C(=O)CO[C@H]12 | 46 | 10 | – | – | – | – | –
9 | O=C(Nc1ccccc1)O[C@H]1CO[C@H]2[C@@H]1OC[C@H]2OC(=O)Nc1ccccc1 | 20.6 | 77 | – | – | – | – | –
10 | O=C(NCc1ccccc1)O[C@H]1CO[C@@H]2/C(=N/O)CO[C@H]12 | 40 | 83 | – | – | – | – | –
11 | CN1C(=O)CO[C@@H]2[C@@H](OC(=O)NCc3ccccc3)CO[C@@H]21 | 63 | 6.5 | – | – | – | – | –
12 | O=C(NCc1ccccc1)O[C@H]1CO[C@H]2[C@@H]1OC[C@H]2OCc1ccccc1 | – | 55 | 0.052 | 1920 | – | – | Active
13 | CCNC(=O)O[C@H]1CO[C@H]2[C@@H]1OC[C@H]2OC(=O)NCC | 55.1 | – | – | – | 6.5 | 15.4 | –
14 | CCOC(=O)/C=C1\CO[C@@H]2[C@@H](OC(=O)NCc3ccccc3)CO[C@H]12 | – | 4.9 | 4.8 | 21 | – | – | –
15 | O=C(NCc1ccccc1)O[C@H]1CO[C@@H]2/C(=N/OC(=O)c3ccccc3)CO[C@H]12 | 64.8 | 9 | – | – | – | – | –
16 | O=C(NCc1ccccc1)O[C@H]1CO[C@@H]2C=CO[C@H]12 | – | 9.8 | 10.2 | 9.7 | – | – | –
17 | O=C1CO[C@H]2[C@H](OC[C@@H]2OC(=O)NCc2ccccc2)O1 (relative stereo) | 56 | 10 | – | – | – | – | –
